Experimental findings from ChEMBL document CHEMBL4257448, “Deciphering the origins of molecular toxicity of combretastatin A4 and its glycoconjugates: interactions with major drug transporters and their safety profiles in vitro and in vivo” (Medchemcomm, 2017) are described below.

The source made the active and inactive calls. The rule behind the calls is not given here.

Data set [1] in a line: Cytotoxicity against HEK293FT cells assessed as reduction in cell viability up to 20 uM. The format is cell-based. Particulars: human.
In a further data set the test system is MDA-MB-231. Put plainly: Cytotoxicity against human MDA-MB-231 cells assessed as reduction in cell viability up to 20 uM after 24 hrs by MTT assay. The format is functional, cell-based. The method, boiled down: (§1)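 Cells were grown as adherent monolayers at 37 °C in 5% CO2: SKOV3 in advanced DMEM, DU145 and MB231 in RPMI-1640 with glutamine and 10% FBS. They were seeded at 2000–7500 cells/well, treated on day 1 for 24 h with drug in DMSO (final DMSO <0.1%), then given MTT at 0.83 mg mL−1 final overnight. After SDS/HCl lysis, A570 was read as percent of drug-free control; five replicate wells.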

In another data set the test system is HEK293. Description: Cytotoxicity against HEK293 cells assessed as reduction in cell viability up to 200 uM after 10 mins by MTT assay. The format is cell-based. As to conditions: human, hek293, 10 min. The method, boiled down:
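HEK293-mock cells were exposed to 100 or 200 μM for 10 min. MTT was added at 0.83 mg mL−1 final and incubated overnight. Cells were lysed in 15% SDS/0.015 M HCl and absorbance was read at 570 nm. Viability is given as % of drug-free controls.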

Another data set relates to DU-145. Description: Cytotoxicity against human DU145 cells assessed as reduction in cell viability up to 20 uM after 24 hrs by MTT assay. The format is functional, cell-based. The method, boiled down: as §1
In a further data set the test system is HT-29. Description: Cytotoxicity against human HT-29 cells assessed as reduction in cell viability after 72 hrs by MTT assay. Particulars: HT-29, 72 h. The class given is functional, cell-based. The method, boiled down: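 HT29 cells were cultured in RPMI-1640 with glutamine and 10% FBS, seeded at 2000–7500 cells/well, and exposed for 72 h to drug in DMSO (final DMSO <0.1%). MTT was added at 0.83 mg mL−1 final and incubated overnight, then cells were lysed in SDS/HCl and read at 570 nm. Survival was expressed as percent of drug-free control; five replicate wells.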

The target of data set [2] is T1, Solute carrier organic anion transporter family member 1B3 (Homo sapiens, UniProt Q9NPD5).
T1 sequence (Q9NPD5 whole entry): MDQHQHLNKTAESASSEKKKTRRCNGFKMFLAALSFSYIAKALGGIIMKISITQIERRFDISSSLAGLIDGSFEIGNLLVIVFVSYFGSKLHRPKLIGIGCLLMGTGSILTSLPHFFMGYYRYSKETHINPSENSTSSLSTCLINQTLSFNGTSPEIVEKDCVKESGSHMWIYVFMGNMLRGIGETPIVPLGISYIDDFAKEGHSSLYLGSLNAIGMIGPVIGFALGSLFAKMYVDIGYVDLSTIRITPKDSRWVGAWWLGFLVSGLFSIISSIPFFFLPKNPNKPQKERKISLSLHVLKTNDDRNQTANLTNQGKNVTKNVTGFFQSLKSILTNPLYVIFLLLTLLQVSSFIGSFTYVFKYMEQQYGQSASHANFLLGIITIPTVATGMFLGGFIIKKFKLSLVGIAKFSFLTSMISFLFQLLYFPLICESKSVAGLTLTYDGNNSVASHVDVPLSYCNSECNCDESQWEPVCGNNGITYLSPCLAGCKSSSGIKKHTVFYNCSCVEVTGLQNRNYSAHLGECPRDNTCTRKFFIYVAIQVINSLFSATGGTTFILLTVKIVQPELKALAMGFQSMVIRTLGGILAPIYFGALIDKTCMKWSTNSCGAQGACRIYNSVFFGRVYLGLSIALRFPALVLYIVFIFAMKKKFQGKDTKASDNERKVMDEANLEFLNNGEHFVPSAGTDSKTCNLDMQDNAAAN
Put plainly: Inhibition of human OATP1B3 expressed in HEK293 cells assessed as FMTX uptake after 5 mins by fluorescence assay. The class given is cell-based. As to conditions: for inhibition (INH): human, hek293, 5 min. The method, boiled down: (§2)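 Stably transfected HEK293 cells (human OAT1, OAT3, OCT1, OCT2, OATP1B3, OATP2B1) and mock cells were assayed 16 h after seeding in HEPES uptake buffer, pH 7.2, with fluorescent probe ± compound. Incubation was 5 min for OAT1/3 and OATPs, and 10 min for OCT1/2. Reference inhibitors were probenecid (OATs), quinine (OCTs) and rifampicin (OATPs). Uptake was stopped with ice-cold PBS and cells were lysed in Tris/Triton. Fluorescence was normalised to BCA protein; triplicates, repeated 2–3 times.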

The next data set deals with SK-OV-3. Put plainly: Cytotoxicity against human SKOV3 cells assessed as reduction in cell viability up to 20 uM after 24 hrs by MTT assay. The format is functional, cell-based. The method, boiled down:
as §1

Data set [3] has as its target T2, Organic anion transporter 3 (Homo sapiens, UniProt Q8TCC7).
T2 sequence (Q8TCC7 whole entry): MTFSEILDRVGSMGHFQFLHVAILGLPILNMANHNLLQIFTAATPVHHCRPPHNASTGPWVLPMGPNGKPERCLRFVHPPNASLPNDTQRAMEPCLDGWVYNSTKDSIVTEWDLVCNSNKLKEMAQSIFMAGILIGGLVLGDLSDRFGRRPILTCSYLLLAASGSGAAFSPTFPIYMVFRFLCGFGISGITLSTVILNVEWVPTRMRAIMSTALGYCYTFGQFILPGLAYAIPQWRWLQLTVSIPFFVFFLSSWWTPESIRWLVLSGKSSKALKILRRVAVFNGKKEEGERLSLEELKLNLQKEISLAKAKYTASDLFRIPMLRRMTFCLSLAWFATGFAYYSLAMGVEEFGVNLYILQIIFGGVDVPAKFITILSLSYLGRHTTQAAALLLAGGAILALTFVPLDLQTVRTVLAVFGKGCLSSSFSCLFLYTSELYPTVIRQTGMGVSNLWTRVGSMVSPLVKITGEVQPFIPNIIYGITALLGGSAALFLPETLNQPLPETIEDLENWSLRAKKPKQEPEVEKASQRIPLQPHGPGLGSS
Description: Inhibition of human OAT3 expressed in HEK293 cells assessed as 6-CF uptake after 5 mins by fluorescence assay. The format is cell-based. As to conditions: for inhibition (INH): human, hek293, 5 min. The method, boiled down:
as §2

Regarding `COc1ccc(/C=C\c2cc(OC)c(OC)c(OC)c2)cc1O[C@@H]1O[C@H](CO)[C@@H](O)[C@H](O)[C@H]1O`, the Activity result was “Toxic” in data set [1] and “Non-Toxic” in the data set on HEK293. Further, the result with MDA-MB-231, in the data set with DU-145 and in the data set with SK-OV-3 was Active. For the same compound, the IC50 in the data set on HT-29 is 6.91 µM; in data set [2] it was greater than 200 µM; in data set [3] it was greater than 200 µM. Besides, the “inhibition (INH)” value in data set [2] and in data set [3] was “Dose-dependent effect” each time.
Turning to `COc1ccc(/C=C\c2cc(OC)c(OC)c(OC)c2)cc1O` [COMBRETASTATIN A4], the Activity result is recorded as “Toxic” in data set [1] and “Non-Toxic” in the data set with HEK293. Further, the result in the data set on MDA-MB-231, in the data set on DU-145 and with SK-OV-3 was Active. The IC50 in the data set with HT-29 worked out at 0.72 µM; in data set [2] it was 195 µM; in data set [3], 16.4 µM. The “inhibition (INH)” value in data set [2] and in data set [3] was “Dose-dependent effect” each time.
